Measurements taken from ChEMBL document CHEMBL1944577, “Synthesis, evaluation and docking studies on 3-alkoxy-4-methanesulfonamido acetophenone derivatives as non ulcerogenic anti-inflammatory agents” (Eur J Med Chem, 2012).

Assays:
Rattus norvegicus [1] = assay: Antiinflammatory activity in Wistar rat assessed as inhibition of carrageenan-induced paw oedema at 100 mg/kg, po dosed 30 mins after carrageenan challenge measured after 5 hrs by plethysmograph analysis relative to control; assay type: functional
Summary of the method: (§1)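 Wistar rats (150–200 g, either sex) in groups of six. Carrageenan 1% w/v in saline, 0.1 ml, injected into the plantar left hind paw. Compound was given p.o. 30 min later as a suspension in 0.5% w/v CMC; controls received CMC. Paw volume was read by mercury-displacement plethysmograph at 0–5 h. % reduction = (1 − Vt/Vc)×100 versus control, at 5 h.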

Rattus norvegicus [2] = assay: Antiinflammatory activity in po dosed Wistar rat assessed as inhibition of carrageenan-induced paw oedema compound administered 30 mins after carrageenan challenge measured after 5 hrs by plethysmograph analysis; assay type: functional
Summary of the method: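 Carrageenan paw edema in Wistar rats (150–200 g, either sex, n = 6 per group): 0.1 ml 1% w/v carrageenan injected into the left plantar region. Compounds were suspended in 0.5% w/v CMC and dosed orally 30 min post-challenge at three graded doses. Plethysmographic (mercury displacement) paw volume was read to 5 h. ED50 was derived from the three-dose responses.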

Rattus norvegicus [3] = assay: Ulcerogenicity in Wistar rat assessed as lesion score at 100 mg/kg, po after 6 hrs; assay type: toxicity, organism-based; parameters: dose 100 mg/kg, route oral; details: in vivo
Summary of the method: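 Wistar rats of either sex (150–200 g, n = 6) were dosed orally and killed by cervical dislocation 6 h later. Stomachs were inflated with 2% formalin, fixed 10 min, and opened along the greater curvature. Lesions were examined under a dissecting microscope (10x grid). Longest lesion diameters were summed per animal as the lesion score (mm), then averaged per group.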

Rattus norvegicus [4] = assay: Antiinflammatory activity in Wistar rat assessed as inhibition of carrageenan-induced paw oedema at 10 mg/kg, po dosed 30 mins after carrageenan challenge measured after 5 hrs by plethysmograph analysis relative to control; assay type: functional; summary of the method: as §1
Rattus norvegicus [5] = assay: Antiinflammatory activity in Wistar rat assessed as inhibition of carrageenan-induced paw oedema at 30 mg/kg, po dosed 30 mins after carrageenan challenge measured after 5 hrs by plethysmograph analysis relative to control; assay type: functional; summary of the method: as §1

SMILES	inhibition in vivo at 100 mg/kg (Rattus norvegicus [1]) [%]	ED50 (Rattus norvegicus [2]) [mg/kg]	UI (Rattus norvegicus [3]) [mm]	inhibition in vivo at 10 mg/kg (Rattus norvegicus [4]) [%]	inhibition in vivo at 30 mg/kg (Rattus norvegicus [5]) [%]
CCCCOc1cc(C(C)=O)ccc1NS(C)(=O)=O	72.7	2	5	–	–
CCCCCOc1cc(C(C)=O)ccc1NS(C)(=O)=O	59.6	8.18	4	–	–
CCCCCCOc1cc(C(C)=O)ccc1NS(C)(=O)=O	76.8	2.3	4	–	–
CC(=O)c1ccc(NS(C)(=O)=O)c(OC2CCCCC2)c1	73.7	2.23	3	–	–
CCCCOc1cc(C(C)=O)ccc1N	13.8	–	2	–	–
CCCCCOc1cc(C(C)=O)ccc1N	9.88	–	2	–	–
CCCCCCOc1cc(C(C)=O)ccc1N	14.1	–	3	–	–
CC(=O)c1ccc(N)c(OC2CCCCC2)c1	19	–	3	–	–
COc1ccc2c(c1)c(CC(=O)O)c(C)n2C(=O)c1ccc(Cl)cc1 [INDOMETHACIN]	–	2	22.3	79.7	–
CS(=O)(=O)c1ccc(C2=C(c3ccccc3)C(=O)OC2)cc1 [ROFECOXIB]	–	2.5	3	–	81.8
